Source: ChEMBL document CHEMBL5257161, “Mycobacterium tuberculosis CitA activity is modulated by cysteine oxidation and pyruvate binding” (RSC Med Chem, 2023)

Tests used:
[1] = molecular target: T1, Putative citrate synthase 2 (Mycobacterium tuberculosis) (UniProt P9WPD3); experiment: Binding affinity to Mycobacterium tuberculosis wild type CitA expressed in Escherichia coli cells assessed as change in melting temperature by thermal shift assay
T1 sequence (whole entry): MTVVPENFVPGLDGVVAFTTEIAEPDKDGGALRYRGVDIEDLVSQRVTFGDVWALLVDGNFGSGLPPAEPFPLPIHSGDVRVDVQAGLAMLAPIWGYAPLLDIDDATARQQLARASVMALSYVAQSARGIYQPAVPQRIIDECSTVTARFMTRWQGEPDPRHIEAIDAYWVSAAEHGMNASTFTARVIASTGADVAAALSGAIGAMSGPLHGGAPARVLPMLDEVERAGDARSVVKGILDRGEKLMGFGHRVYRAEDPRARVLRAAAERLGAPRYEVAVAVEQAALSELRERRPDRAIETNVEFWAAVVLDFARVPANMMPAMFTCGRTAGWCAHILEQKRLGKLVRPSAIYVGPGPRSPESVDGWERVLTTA
Procedure, shortened: (§1)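 Thermal shift used 25 μM purified protein in 50 mM Tris pH 8.0 with 2 mM ligand (sodium pyruvate, OAA, or both), plus Protein Thermal Shift dye at 2X final. ΔTm was taken from the melt-curve derivative relative to protein without ligand.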

[2] = molecular target: T1, Putative citrate synthase 2 (Mycobacterium tuberculosis); experiment: Binding affinity to Mycobacterium tuberculosis wild type CitA expressed in Escherichia coli cells assessed as change in melting temperature in presence of oxaloacetate by thermal shift assay; procedure, shortened: as §1
[3] = molecular target: T1, Putative citrate synthase 2 (Mycobacterium tuberculosis); experiment: Inhibition of Mycobacterium tuberculosis wild type CitA expressed in Escherichia coli cells by UV spectrophotometric based analysis
Procedure, shortened: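 Michael acceptor compounds were added directly to the DTNB/OAA/AcCoA reaction with 10 nM CitA in 50 mM Tris pH 8.0 at 25 °C, read at 412 nm. The screen used 20 μM compound. Dose–response data were fitted to the Hill equation for apparent IC50. A control measured how fast the compounds react with reaction components.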

[4] = molecular target: T1, Putative citrate synthase 2 (Mycobacterium tuberculosis); experiment: Binding affinity to Mycobacterium tuberculosis wild type CitA expressed in Escherichia coli cells assessed as change in melting temperature in presence of pyruvate by thermal shift assay; procedure, shortened: as §1

Row | SMILES | ΔTm [1] | ΔTm [2] | Activity [3] | ΔTm [4]
1 | O=CC(=O)O | 0.1 °C |  |  | 
2 | CC(=O)C(=O)O | 2.31 °C | 12.3 °C | Dose-Dependent Effect | 
3 | O=C(O)CO | 0.15 °C |  |  | 
4 | CC(=O)CC(=O)O | 0.19 °C |  |  | 
5 | O=C(O)CC(=O)C(=O)O | 11.2 °C |  |  | 12.3 °C
